Data on three molecules can be found in ChEMBL document CHEMBL1122782, “Bulky amine analogues of ketoprofen: potent antiinflammatory agents” (J Med Chem, 1984).

Holding throughout (format): functional
Test [1] relates to Rattus norvegicus. As to the kind of experiment: The percent inhibition was calculated from the average differences in hind paw volume between the adjuvant injected controls and the adjuvant-injected medicated rats at 0.08 mmol/kg; 50-59.
Test [2] concerns Rattus norvegicus. Put plainly: The mean increase in paw volume was compared between drug treated groups and placebo to calculate the percent inhibition in rats at 0.02 mmol/kg by carrageenan Edema Assay; 0-19.
The test system of test [3] is Rattus norvegicus. Put plainly: The mean increase in paw volume was compared between drug treated groups and placebo to calculate the percent inhibition in rats at 0.08 mmol/kg by carrageenan Edema Assay; 0-19.
For test [4], the species on record is Rattus norvegicus. Put plainly: Compound was evaluated for highest non-ulcerogenic dose (less than 50% ulcer incidence). Particulars: read-out: ED50. The method, boiled down: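 Taken from the 21-day adjuvant arthritis test in male Sprague-Dawley rats dosed orally each day from the day of adjuvant injection. Small intestines and stomachs were examined for ulceration at the end. The value is the highest dose giving less than 50% ulcer incidence.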

The test system of test [5] is Rattus norvegicus. Put plainly: Antiinflammatory efficacy is measured by the percent inhibition of paw volume during the 3 week adjuvant arthritis test at 0.08 mM/kg(24.7 mg). The method, boiled down:
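Male Sprague-Dawley rats (200–230 g) were used in groups of eight. Each received 0.1 mL of 0.6% M. butyricum in heavy mineral oil into the plantar tissue of one hind paw. Daily oral gavage in 1% gum tragacanth or corn oil-water emulsion began on the injection day and ran 21 days. Total hind paw volume was measured by mercury displacement, and inhibition was taken versus vehicle-treated adjuvant controls.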

For test [6], the system named is Rattus norvegicus. Put plainly: The mean increase in paw volume was compared between drug treated groups and placebo to calculate the percent inhibition in rats at 0.02 mmol/kg by carrageenan Edema Assay; 30-39. Particulars: Rattus norvegicus.
Test [7] deals with Rattus norvegicus. Put plainly: Potency relative to phenylbutazone at 0.08 mM/kg.
Test [8] deals with Rattus norvegicus. As to the kind of experiment: The percent inhibition was calculated from the average differences in hind paw volume between the adjuvant injected controls and the adjuvant-injected medicated rats at 0.08 mmol/kg; 60-69. Particulars: Rattus norvegicus.
The subject of test [9] is Rattus norvegicus. Put plainly: Ulcerogenicity was measured in intestine during the 3 week adjuvant arthritis test, no of animals with ulcers out of 8 animals tested at 0.08 mM/kg (24.7 mg) was reported. The method, boiled down:
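In the 21-day adjuvant arthritis model, male Sprague-Dawley rats (200–230 g) received an M. butyricum mineral-oil suspension into one hind paw. They were dosed daily by gavage from the day of injection. At the end of the study the rats were killed, and the small intestines were examined for ulcers. Results are given as the number of ulcerated animals over the number tested.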

Test [10] relates to Rattus norvegicus. As to the kind of experiment: Ulcerogenicity was measured in stomach during the 3 week adjuvant arthritis test, no of animals with ulcers out of 8 animals tested at 0.08 mM/kg (24.7 mg) was reported. In a few lines:
(§1)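 Male Sprague-Dawley rats (200–230 g) were injected in the plantar tissue of one hind paw with 0.1 mL of 0.6% M. butyricum suspension in heavy mineral oil. Daily oral gavage began on the day of adjuvant injection and ran for the 21 days, with drug suspended in 1% gum tragacanth or a corn oil-water emulsion. At the end the rats were sacrificed and the small intestine and stomach were examined for ulcers. Results are given as animals with ulcers/animals tested.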

Test [11] deals with Rattus norvegicus. As to the kind of experiment: Ulcerogenicity was measured in stomach during the 3 week adjuvant arthritis test, no of animals with ulcers out of 8 animals tested at 0.16 mM/kg (49.4 mg) was reported. In a few lines:
as §1

The test system of test [12] is Rattus norvegicus. Put plainly: Ulcerogenicity was measured in intestine during the 3 week adjuvant arthritis test, no of animals with ulcers out of 8 animals tested at 0.16 mM/kg (49.4 mg) was reported. The method, boiled down: as §1
The subject of test [13] is Rattus norvegicus. As to the kind of experiment: Antiinflammatory efficacy is measured by the weight gain in rats during the 3 week adjuvant arthritis test at 0.08 mM/kg(24.7 mg). In a few lines: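 Rats were adjuvant-injected (M. butyricum in mineral oil, one hind paw) or given a mineral-oil placebo. They were dosed by gavage daily for 21 days from the injection day, with vehicle only for both control groups, then weighed at the end. Weight gain % = (treated − adjuvant control)/(negative control − adjuvant control) × 100.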

For orientation: inhibition in vivo means the relative decrease from the control value, in per cent. A word on the Inhibition: it is how much of the control response was suppressed.

SMILES strings stand for the structures.

For `CC1CCCC(C)N1CCc1cccc(C(O)c2ccccc2)c1` (stereo not drawn), in the test on Rattus norvegicus [1], the inhibition in vivo at 80 µmol/kg was 50%. The inhibition in vivo at 20 µmol/kg in the test on Rattus norvegicus [2] is 0%.

Turning to `CC(CN1CCCC1CC1CCCCC1)c1cccc(C(O)c2ccccc2)c1` (stereo not drawn), the inhibition in vivo at 80 µmol/kg in the test with Rattus norvegicus [3] is 0%.

For `CC(CN1CCOCC1)c1cccc(C(=O)c2ccccc2)c1` (stereo not drawn), the highest non-ulcerogenic dose in the test listed under Rattus norvegicus [4] was found to be 8 µmol/kg. The Inhibition in the test with Rattus norvegicus [5] is 82%. Moreover, the inhibition in vivo at 20 µmol/kg with Rattus norvegicus [6] is 30%. Also, in the test on Rattus norvegicus [7], the Relative potency is reported as 8.6%. For the same molecule, the inhibition in vivo at 80 µmol/kg with Rattus norvegicus [8] is 80%. Further, the Ulcerogenic index is 1 in the test with Rattus norvegicus [9], 0 in the test with Rattus norvegicus [10], 1 with Rattus norvegicus [11] and 3 in the test with Rattus norvegicus [12]. The Weight gain in the test on Rattus norvegicus [13] was 66%.
